From PMC3163381 (Biochemistry, 2011)

What was measured:
[1] = Surface tension measurements at the air-water interface; assay type: physicochemical; settings: for surface activity at the air-water interface: result in words
[2] = Pressure-area isotherms of lipid monolayers with the substance in the subphase; assay type: physicochemical, Escherichia coli; settings: for increase in the lipid molecular area: 1 mM in subphase, at 35 mN/m (monolayer-bilayer equivalence pressure)
[3] = Stability of AI-1 in water and phosphate buffer; assay type: physicochemical
Summary of the method: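 Test compound was held in deionized water and in phosphate buffer at pH 7.4, and followed over several days. Half-life was determined in the buffer.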

[4] = test system: MscS; test: Patch-clamp of MscS in giant spheroplast patches, activation midpoint; assay type: biochemical, E. coli
Summary of the method: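 Giant spheroplasts from cephalexin-treated E. coli MJF 465 (mscS/mscK/mscL) expressing WT MscS. Excised inside-out patches in symmetrical 200mM KCl, 45mM MgCl2, 5mM CaCl2, 5mM HEPES (pH 7.4, KOH); bath had 400mM sucrose added. Test compound was perfused into the bath (cytoplasmic side). p0.5 was taken from 1 s pressure ramps, first within 1 min, then tracked over time, and normalized to pre-addition control.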

[5] = Solubility and stock solution observations in aqueous solution; settings: result in words

SMILES | Γ, surface excess ([1]; Gibbs isotherm fit, 100 mM KCl, 5 mM HEPES pH 7.4) | AS, molecular area at the surface ([1]; air-water interface, from Gibbs isotherm fit) | decrease of surface tension of the solution ([1]; at 1–5 mM, aqueous buffer pH 7.4) | log Kmemb, membrane partitioning coefficient ([1]; calculated from AS and KAW according to Suomalainen) | KAW, propensity toward air-water interface ([1]; extrapolated Gibbs isotherm fit, pH 7.4) | lateral pressure increase in monolayers ([2]; at lipid area of 68–70 Å^2, Fig. 4A) | stability in pure water ([3]; deionized water, result in words) | half-life ([3]; phosphate buffer at pH 7.4) | shift of MscS p0.5 toward higher tension ([4]; 1 mM AI-1 from cytoplasmic side, relative to untreated control) | surface activity at the air-water interface [1] | increase in the lipid molecular area [2] | effect on the activation midpoint of MscS ([4]; up to 1 mM in the bath, result in words, listed as AI-2) | solubility in aqueous solution [5] | level at which p0.5 stabilizes above the control ([4]; 2.5 mM indole, after return) | transient shift of MscS activation curve towards higher tension ([4]; 2.5 mM indole, cytoplasmic side, naive patch)
CCCCCCCC(=O)CC(=O)N[C@H]1CCOC1=O [AI-1, N-(3-Oxodecanoyl)-L-homoserine lactone] | 3.4*10^−6 mol/m^2 | 49 Å^2 | ~ 17 mN/m | 1.94 | 5600 M⁻¹ | ~ 5 mN/m | stable in pure water in the course of several days | 130 h | ≤ 23% |  |  |  |  |  | 
CC(=O)C(=O)C(O)CO (centres unmarked) [AI-2 (Methyl), 4,5-dihydroxy-2,3-pentanedione] |  |  |  |  |  |  |  |  |  | did not show any appreciable surface activity | 2% | no detectable shifts |  |  | 
c1ccc2[nH]ccc2c1 [Indole] |  |  |  |  |  |  |  |  |  | did not show any appreciable surface activity | 5% |  | limited solubility | ~ 4% | ~ 20%
